Measured values from ChEMBL document CHEMBL3286372, “Design, synthesis and structure-activity relationship of novel semi-synthetic flavonoids as antiproliferative agents” (2014).

Assays:
NCI-H23 = assay: Growth inhibition of human NCI-H23 cells after 48 hrs by coulter counting analysis; type: functional; conditions: NCI-H23, 48 h
How it was run: (§1)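 Five-dose NCI-60 follow-up, 0.01–100 µM, made from DMSO stock in buffered saline (final DMSO <1%), in duplicate wells. Cells in RPMI 1640 with 10% FBS at 6×10^4 cells/ml, 37 °C, 5% CO2, 48 h. Cells diluted tenfold in saline, Coulter-counted and corrected for dilution. GI50, TGI and LC50 taken from log concentration–percent growth curves.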

[1] = Growth inhibition of human OVCAR8 cells after 48 hrs by coulter counting analysis; type: functional; conditions: OVCAR-8, 48 h; how it was run: as §1
TK-10 = assay: Growth inhibition of human TK10 cells after 48 hrs by coulter counting analysis; type: functional; conditions: TK-10, 48 h
How it was run: (§2)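 NCI five-dose screen, 0.01-100 µM, from DMSO stocks diluted in buffer saline (final DMSO <1%). Cells grown in RPMI 1640 + 10% FBS, seeded at 6×10^4 cells/ml, in duplicate wells. Exposure 48 h at 37 °C, 5% CO2. Cells diluted 10-fold in saline and counted by Coulter counter. GI50 derived from log concentration–percent growth inhibition curves. Controls carried matching PBS/saline/DMSO.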

A549 = assay: Growth inhibition of human A549/ATCC cells after 48 hrs by coulter counting analysis; type: functional; conditions: A549, 48 h
How it was run: (§3)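 NCI five-dose screen at 0.01-100 µM, diluted from DMSO stocks in buffered saline (final DMSO <1%). Cells at 6×10^4 cells/ml in RPMI 1640 with 10% FBS, in duplicate wells, at 37 °C under 5% CO2 for 48 h. Cells diluted tenfold in saline and Coulter-counted. GI50, TGI and LC50 taken from log concentration-growth inhibition curves.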

[2] = Growth inhibition of human UO31 cells at 10 uM after 48 hrs by sulforhodamine B assay relative to control; type: functional; conditions: UO-31, 48 h, read-out: GI
How it was run: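 NCI-60 primary single-dose screen at 10 µM with continuous 48 h exposure. Cell viability/growth read by sulforhodamine B protein staining. Reported as percent growth inhibition relative to untreated cells.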

DU-145 [3] = assay: Growth inhibition of human DU145 cells after 48 hrs by coulter counting analysis; type: functional; conditions: DU-145, 48 h; how it was run: as §3
[4] = biological target: Glycogen synthase kinase-3 beta (Homo sapiens) (UniProt P49841); assay: Inhibition of GSK-3beta (unknown origin) at 20 uM after 30 mins by scintillation counting analysis relative to control
How it was run: (§4)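 Recombinant kinases, cloned, expressed and purified in-house. Radiometric ³³P-ATP assay with kinase at ~10-50 nM final and 1-5 µg peptide or protein substrate. Compound at 20 µM final, in duplicate. Reaction started by adding ATP, run 30 min at ambient temperature, then spotted on P81 phosphocellulose. Plates washed in 1% phosphoric acid and counted by scintillation. No-substrate blank subtracted. Result is mean % activity change versus DMSO control.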

[5] = Growth inhibition of human RXF393 cells after 48 hrs by coulter counting analysis; type: functional; conditions: RXF 393, 48 h; how it was run: as §1
CAKI-1 = assay: Growth inhibition of human CAKI-1 cells after 48 hrs by coulter counting analysis; type: functional; conditions: CAKI-1, 48 h; how it was run: as §3
HCT-116 = assay: Growth inhibition of human HCT116 cells after 48 hrs by coulter counting analysis; type: functional; conditions: HCT-116, 48 h; how it was run: as §3
CCRF-CEM [6] = assay: Growth inhibition of human CCRF-CEM cells at 10 uM after 48 hrs by sulforhodamine B assay relative to control; type: functional; conditions: read-out: GI
How it was run: (§5)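 NCI-60 primary screen at a single dose of 10 µM with 48 h continuous exposure. Growth or viability read by sulforhodamine B protein staining and expressed as percent growth inhibition versus untreated cells.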

SK-MEL-5 = assay: Growth inhibition of human SK-MEL-5 cells after 48 hrs by coulter counting analysis; type: functional; conditions: SK-MEL-5, 48 h; how it was run: as §1
K562 = assay: Growth inhibition of human K562 cells after 48 hrs by coulter counting analysis; type: functional; conditions: K562, 48 h; how it was run: as §3
[7] = Growth inhibition of human HCC2998 cells after 48 hrs by coulter counting analysis; type: functional; conditions: HCC 2998, 48 h; how it was run: as §3
A498 = assay: Growth inhibition of human A498 cells after 48 hrs by coulter counting analysis; type: functional; conditions: A498, 48 h; how it was run: as §3
NCI-H522 = assay: Growth inhibition of human NCI-H522 cells after 48 hrs by coulter counting analysis; type: functional; conditions: NCI-H522, 48 h; how it was run: as §1
HOP-62 = assay: Growth inhibition of human HOP62 cells after 48 hrs by coulter counting analysis; type: functional; conditions: HOP-62, 48 h; how it was run: as §3
[8] = biological target: Cyclin-dependent kinase 2/cyclin E1 (Homo sapiens) (UniProt P24864+P24941); assay: Inhibition of CDK2/Cyclin E1 (unknown origin) at 20 uM after 30 mins by scintillation counting analysis relative to control; type: protein-complex assay; how it was run: as §4
SNB-75 = assay: Growth inhibition of human SNB75 cells at 10 uM after 48 hrs by sulforhodamine B assay relative to control; type: functional; conditions: SNB-75, 48 h, read-out: GI
How it was run: (§6)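 NCI-60 primary screen at a single 10 µM dose. Continuous 48 h exposure, with growth or viability estimated by sulforhodamine B protein staining. Reported as percent growth inhibition of treated cells relative to untreated growth.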

[9] = Growth inhibition of human BT549 cells after 48 hrs by coulter counting analysis; type: functional; conditions: BT-549, 48 h; how it was run: as §3
SW-620 = assay: Growth inhibition of human SW620 cells after 48 hrs by coulter counting analysis; type: functional; conditions: SW-620, 48 h; how it was run: as §1
SNB-19 = assay: Growth inhibition of human SNB19 cells after 48 hrs by coulter counting analysis; type: functional; conditions: SNB-19, 48 h; how it was run: as §1
SR = assay: Growth inhibition of human SR cells after 48 hrs by coulter counting analysis; type: functional; how it was run: as §1
NCI-H460 = assay: Growth inhibition of human NCI-H460 cells after 48 hrs by coulter counting analysis; type: functional; conditions: NCI-H460, 48 h; how it was run: as §1
[10] = Growth inhibition of human UACC257 cells after 48 hrs by coulter counting analysis; type: functional; conditions: UACC-257, 48 h; how it was run: as §2
[11] = Growth inhibition of human Hs 578T cells after 48 hrs by coulter counting analysis; type: functional; how it was run: as §3
MDA-MB-231 = assay: Growth inhibition of human MDA-MB-231 cells after 48 hrs by coulter counting analysis; type: functional; conditions: MDA-MB-231, 48 h; how it was run: as §3
SN12C = assay: Growth inhibition of human SN12C cells after 48 hrs by coulter counting analysis; type: functional; how it was run: as §1
PC-3 = assay: Growth inhibition of human PC3 cells after 48 hrs by coulter counting analysis; type: functional; conditions: PC-3, 48 h; how it was run: as §1
DU-145 [12] = assay: Growth inhibition of human DU145 cells at 10 uM after 48 hrs by sulforhodamine B assay relative to control; type: functional; conditions: DU-145, 48 h, read-out: GI; how it was run: as §5
CCRF-CEM [13] = assay: Growth inhibition of human CCRF-CEM cells after 48 hrs by coulter counting analysis; type: functional; how it was run: as §3
[14] = Growth inhibition of human OVCAR8 cells at 10 uM after 48 hrs by sulforhodamine B assay relative to control; type: functional; conditions: OVCAR-8, 48 h, read-out: GI; how it was run: as §6

Glycogen synthase kinase-3 beta (Homo sapiens), sequence (P49841 whole entry, looked up): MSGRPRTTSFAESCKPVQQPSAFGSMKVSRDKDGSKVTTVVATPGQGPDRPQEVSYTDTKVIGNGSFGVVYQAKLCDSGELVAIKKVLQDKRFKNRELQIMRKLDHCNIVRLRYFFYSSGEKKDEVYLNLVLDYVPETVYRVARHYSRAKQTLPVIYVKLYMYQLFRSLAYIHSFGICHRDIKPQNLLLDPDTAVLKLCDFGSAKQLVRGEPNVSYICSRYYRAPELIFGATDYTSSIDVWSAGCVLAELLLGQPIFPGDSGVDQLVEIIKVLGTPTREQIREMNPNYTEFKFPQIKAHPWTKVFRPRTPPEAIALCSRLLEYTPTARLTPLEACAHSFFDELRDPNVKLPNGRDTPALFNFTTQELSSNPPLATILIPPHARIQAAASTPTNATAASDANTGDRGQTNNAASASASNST

SMILES | GI50 (NCI-H23) [µM] | GI50 [1] [µM] | GI50 (TK-10) [µM] | GI50 (A549) [µM] | GI50 (DU-145 [3]) [µM] | inhibition [4] [%] | GI50 [5] [µM] | GI50 (CAKI-1) [µM] | GI50 (HCT-116) [µM] | inhibition of growth at 10 µM (CCRF-CEM [6]) [%] | GI50 (SK-MEL-5) [µM] | GI50 (K562) [µM] | GI50 [7] [µM] | GI50 (A498) [µM] | GI50 (NCI-H522) [µM] | GI50 (HOP-62) [µM] | inhibition [8] [%] | inhibition of growth at 10 µM (SNB-75) [%] | GI50 [9] [µM] | GI50 (SW-620) [µM] | other results
COc1c(C(=O)/C=C/c2ccccc2)c(O)cc2occc12 | 6.12 | 3.63 | 11.2 | 8.62 | 3.81 | 28 | 3.56 | 8.07 | 3.72 | 65 | 3.87 | 4.43 | 3.76 | 7.97 | 4.29 | 11.3 | 1 | 86 | 7.72 | 3.52 | inhibition of growth at 10 µM [2]: 60%; GI50 (SNB-19): 7.33 µM; GI50 (SR): 3.27 µM; GI50 (NCI-H460): 3.02 µM; GI50 [10]: 7.01 µM; GI50 [11]: 2.76 µM; GI50 (MDA-MB-231): 4.38 µM; GI50 (SN12C): 4.48 µM; GI50 (PC-3): 7.01 µM; inhibition of growth at 10 µM (DU-145 [12]): 75%
C=CCc1c2c(c(OC)c3ccoc13)C(=O)/C(=C/c1ccccc1OC)O2 | 2.88 | 3.87 | 6.5 | 4.12 | 3.19 | 56 | 2.47 | 3.15 | 3.29 | 63 | 3.91 | 3.51 | 2.85 | 5.81 | 3.16 | 4.98 | 0 | 64 | 4.44 | 4.24 | GI50 (SNB-19): 5.83 µM; GI50 (SR): 3.16 µM; GI50 (NCI-H460): 3.46 µM; GI50 [10]: 6.41 µM; GI50 [11]: 5.29 µM; GI50 (CCRF-CEM [13]): 3.44 µM; GI50 (MDA-MB-231): 4.59 µM; inhibition of growth at 10 µM [14]: 61%; GI50 (SN12C): 4.85 µM; GI50 (PC-3): 5.25 µM; inhibition of growth at 10 µM (DU-145 [12]): 65%
